Experimental data taken from ChEMBL document CHEMBL1157254, “Metabolites of the "smoke tree", Dalea spinosa, potentiate antibiotic activity against multidrug-resistant Staphylococcus aureus” (2006).
Activity calls are given as the source filed them. The calls are words filed in the database; no cut-off is given here.

Tests used:
[1] = molecular target: T1, Quinolone resistance protein NorA (Staphylococcus aureus) (UniProt P0A0J7); assay: Inhibition of NorA efflux pump in Staphylococcus aureus K1758 mutant assessed as fold reduction of berberine MIC at 56 uM by twofold serial dilution method
T1 sequence (whole entry): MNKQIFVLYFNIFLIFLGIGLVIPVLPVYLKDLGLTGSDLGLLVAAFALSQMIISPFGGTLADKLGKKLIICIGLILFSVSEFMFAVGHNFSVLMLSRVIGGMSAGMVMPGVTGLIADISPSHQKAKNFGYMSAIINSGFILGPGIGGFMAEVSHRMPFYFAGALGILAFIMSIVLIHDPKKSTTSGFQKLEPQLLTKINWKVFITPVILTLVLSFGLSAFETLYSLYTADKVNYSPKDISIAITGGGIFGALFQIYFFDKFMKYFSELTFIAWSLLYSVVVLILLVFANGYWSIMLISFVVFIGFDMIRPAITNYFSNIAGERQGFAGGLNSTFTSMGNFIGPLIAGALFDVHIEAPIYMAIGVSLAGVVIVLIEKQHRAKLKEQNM
Procedure, shortened: (§1)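 Checkerboard assay in 96-well plates. Berberine is diluted 2-fold from 30 to 0.5 µg/mL (89-1.5 µM) across rows, and plant compound from 15 to 0.015 µg/mL across columns, with single-agent dilution series on each plate. Inoculum 5 × 10⁶ CFU/mL, 24 h at 37 °C, growth read at A600. Result is the fold reduction in berberine MIC.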

[2] = molecular target: T1, Quinolone resistance protein NorA (Staphylococcus aureus); assay: Inhibition of NorA efflux pump in wild-type Staphylococcus aureus 8325-4 assessed as fold reduction of berberine MIC at 56 uM by twofold serial dilution method; procedure, shortened: as §1
[3] = tested on: Candida albicans; assay: Antimicrobial activity against Candida albicans F5 by twofold serial dilution method; type: functional
[4] = tested on: Saccharomyces cerevisiae; assay: Antimicrobial activity against Saccharomyces cerevisiae BY4742 by twofold serial dilution method; type: functional
[5] = tested on: Staphylococcus aureus; assay: Inhibition of MDR protein in wild-type Staphylococcus aureus 8325-4 assessed as potentiation of antimicrobial activity of berberine after 18 hrs by twofold serial dilution method
[6] = tested on: Staphylococcus aureus; assay: Antimicrobial activity against wild-type Staphylococcus aureus 8325-4 by twofold serial dilution method; type: functional
[7] = tested on: Enterococcus faecalis; assay: Antimicrobial activity against Enterococcus faecalis V583 by twofold serial dilution method; type: functional
[8] = tested on: Escherichia coli; assay: Antimicrobial activity against wild-type Escherichia coli K12 by twofold serial dilution method; type: functional
[9] = tested on: Pseudomonas aeruginosa; assay: Antimicrobial activity against Pseudomonas aeruginosa PA14 by twofold serial dilution method; type: functional
[10] = molecular target: T1, Quinolone resistance protein NorA (Staphylococcus aureus); assay: Inhibition of NorA efflux pump in Staphylococcus aureus K2361 mutant overexpressing NorA assessed as potentiation of berberine-induced antimicrobial activity at 56 uM by twofold serial dilution method; procedure, shortened: as §1
[11] = molecular target: T1, Quinolone resistance protein NorA (Staphylococcus aureus); assay: Inhibition of NorA efflux pump in Staphylococcus aureus K2361 mutant overexpressing NorA assessed as potentiation of berberine-induced antimicrobial activity at 48 uM by twofold serial dilution method; procedure, shortened: as §1
[12] = tested on: Staphylococcus aureus; assay: Antimicrobial activity against wild-type Staphylococcus aureus 8325-4; type: functional
Procedure, shortened: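 Wild-type S. aureus 8325-4 grown in Mueller-Hinton broth and inoculated at 10⁵ cells/mL. Test compound serially diluted 2-fold from 50 µg/mL ([…]). Incubated 18 h at 37 °C. Growth read as absorbance at 600 nm. Triplicate, following NCCLS recommendations.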

[13] = tested on: Staphylococcus aureus; assay: Antimicrobial activity against NorA knockout Staphylococcus aureus K1758 mutant; type: functional
[14] = tested on: Staphylococcus aureus; assay: Antimicrobial activity against Staphylococcus aureus K2361 mutant overexpressing NorA; type: functional
[15] = molecular target: T1, Quinolone resistance protein NorA (Staphylococcus aureus); assay: Inhibition of NorA efflux pump in Staphylococcus aureus K2361 mutant overexpressing NorA assessed as potentiation of berberine-induced antimicrobial activity at 42 uM by twofold serial dilution method; procedure, shortened: as §1
[16] = molecular target: T1, Quinolone resistance protein NorA (Staphylococcus aureus); assay: Inhibition of NorA efflux pump in wild-type Staphylococcus aureus 8325-4 assessed as fold reduction of berberine MIC at 42 uM by twofold serial dilution method; procedure, shortened: as §1
[17] = molecular target: T1, Quinolone resistance protein NorA (Staphylococcus aureus); assay: Inhibition of NorA efflux pump in Staphylococcus aureus K1758 mutant assessed as fold reduction of berberine MIC at 48 uM by twofold serial dilution method; procedure, shortened: as §1
[18] = molecular target: T1, Quinolone resistance protein NorA (Staphylococcus aureus); assay: Inhibition of NorA efflux pump in wild-type Staphylococcus aureus 8325-4 assessed as fold reduction of berberine MIC at 48 uM by twofold serial dilution method; procedure, shortened: as §1

Row | Structure (SMILES) | fold change (FC) [1] | fold change (FC) [2] | MIC [3] [µM] | MIC [4] [µM] | Activity [5] | MIC [6] [µM] | MIC [7] [µM] | MIC [8] [µM] | MIC [9] [µM] | Activity [10] | Activity [11] | MIC [12] [µM] | MIC [13] [µM] | MIC [14] [µM] | Activity [15] | fold change (FC) [16] | fold change (FC) [17] | fold change (FC) [18]
1 | COc1ccc2c(c1)O[C@@H]1c3ccc(O)cc3OC[C@H]21 | 4 | 4 | > 140 | > 140 | Active | > 140 | > 140 | > 140 | > 140 | inactive |  |  |  |  |  |  |  | 
2 | COc1ccc2c(c1)O[C@@H]1c3ccc(OC)c(O)c3OC[C@H]21 |  |  | > 140 | > 140 | inactive | > 140 | > 140 | > 140 | > 140 |  |  |  |  |  |  |  |  | 
3 | COc1ccc(-c2coc3cc(O)c(OC)cc3c2=O)c(O)c1 |  |  | > 140 | > 140 | Active | > 140 | > 140 | > 140 | > 140 |  | inactive |  |  |  |  |  |  | 
4 | COc1ccc2cc3[n+](cc2c1OC)CCc1cc2c(cc1-3)OCO2 [BERBERINE CHLORIDE] |  |  |  |  |  |  |  |  |  |  |  | 372 | 89 | > 1490 |  |  |  | 
5 | COc1cc(OC(C)=O)ccc1-c1oc2cc3c(cc2c1C=O)OCO3 [SPINOSAN A ACETATE] |  |  | > 140 | > 140 | Active | > 140 | > 140 | > 140 | > 140 |  |  |  |  |  | Active | 62 |  | 
6 | COc1cc(O)ccc1-c1oc2cc3c(cc2c1C=O)OCO3 [SPINOSAN A] |  |  | > 140 | > 140 | Active | > 140 | > 140 | > 140 | > 140 |  | inactive |  |  |  |  |  | 15 | 8
7 | COc1ccc2c(C=O)c(-c3ccc(O)cc3OC)oc2c1 [SPINOSAN B] |  |  | > 140 | > 140 | inactive | > 140 | > 140 | > 140 | > 140 |  |  |  |  |  |  |  |  | 
